This data set relates to MS2 coat protein. As to the kind of experiment: apparent Kd, MS2 coat protein; higher = weaker binding; RNA-MaP array; FMN 200 µM where present. Put shortly: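 Designs were transcribed by stalled E. coli RNA polymerase on Illumina sequencing-chip clusters. They were titrated with SNAP-549-labelled MS2 coat protein from 0.7 or 1.5 nM, doubling to 3 µM, in 100 mM Tris-HCl pH 7.5, 80 mM KCl, 4 mM MgCl2, BSA, DTT, yeast tRNA and Tween-20, without and then with constant ligand. The apparent Kd is the median of filtered per-cluster fits after normalisation of green signal to red-channel RNA signal and control-cluster median Fmax.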

The mark [1] stands for this setting: designed as: OFF switch for flavin mononucleotide, no ligand.
[2] abbreviates: ligand present: flavin mononucleotide, designed as: OFF switch for flavin mononucleotide.
[3] abbreviates: ligand present: flavin mononucleotide, designed as: ON switch for flavin mononucleotide.
[4] abbreviates: designed as: ON switch for flavin mononucleotide, no ligand.

By apparent Kd is commonly meant the concentration giving half-maximal binding under the conditions of the assay. For the sequence “GUAGUGUGAGGAUAUGAUUAAUAGACGGGAUUGCGACUGCAUCAGAAGGCACAUGAGGAUCACCCAUGUAUGAA”, the “apparent Kd” value under setting [1] stood at 18.8 nM and the “apparent Kd” value under setting [2] was determined as 51.9 nM.

Take “AAAUACCUUGUGAUCAGCGUAACAUGAGGAUCACCCAUGUUGCAGGAUAUCGAACCCAGUCAGUACGAGAAGGGCAAUAGUGUU”: the “apparent Kd” value runs as follows: under setting [1], 7.16 nM; under setting [2], 11.6 nM.

As for “UGCAGGUGAGGAUAUGCGGGCGAGCUAACAUAAGCAUCGAAGCAGAAGGCACAUGAGGAUCACCCAUGUAGUCC”, the “apparent Kd” value runs as follows: under setting [1], 18.9 nM; under setting [2], 28 nM.

Take “ACCUCGUCAGGAUAUCCUAUUAAUUGUUUCAUAUUUACUAUGGAGAAGGGACAUGAGGAUCACCCAUGUUGGUC”: the “apparent Kd” value runs as follows: under setting [1], 53.3 nM; under setting [2], 57.8 nM.

“AUAAUGAGAGGAUAUACAUGAGGAUCACCCAUGUUAUUAUCACGGCGUGCUCCAUUACGUAGAAGGCUCAUUUA”: the “apparent Kd” value under setting [1] was determined as 117 nM and the “apparent Kd” value under setting [2] amounted to 35.2 nM.

As to “CGAUAACAUAGUUAUCCGUAGCGAACAUGAGGAUCACCCAUGUAGGAUAUGUUACUAAACUAGUAACAGAAGGACAUGAGUAUU”, the “apparent Kd” value worked out at 154 nM under setting [1] and 407 nM under setting [2].

As to “GUGUACAGAGGAUAUACAUAAGCUAGGAAACUAGCAACCUCACAUGAGGAUCACCCAUGUAGAAGGCUGUACAC”, the “apparent Kd” value reads like this: under setting [1], 189 nM; under setting [2], 59.6 nM.

Take “AUCAGCUCGUCAGGAUAUACAUCACUGCUUCGGCAGUGUAUUAAGGUCACAUGAGGAUCACCCAUGUAGAAGGGACGAGCUGAU”: the “apparent Kd” value under setting [1] came out at 21.2 nM and the “apparent Kd” value under setting [2] worked out at 142 nM.

Take “AAGAAGUCAGGAUAUCGUUAAUUUAGUUGUUUGUAUUAGUUCGAGAAGGGACAUGAGGAUCACCCAUGUAAGAA”: the “apparent Kd” value is, setting by setting: under setting [1], 35.2 nM; under setting [2], 42.7 nM.

Take “GGAUAGGACAGAGGAUAUACGUGCGAGAGAUACUAGCAAAAUUUCCUCACAUGAGGAUCACCCAUGUAGAAGGCUGUCCUAUCG”: the “apparent Kd” value came to 162 nM under setting [1] and 195 nM under setting [2].

“GCCAGAGCAGGAUAUUCAAUAUCACACAUGAGGAUCACCCAUGUCCGGCGAAAGCUGGAGGGAGAAGGGCUCUGGC”: the “apparent Kd” value under setting [1] was 62.6 nM and the “apparent Kd” value under setting [2] amounted to 18.7 nM.

Regarding “AAGAAACAUGAGGAUCACCCAUGUAAGAUAAACACAGGAUAUGCGAAUAAAAUAAAUAAAGCAGAAGGGUGAAGAA”, the “apparent Kd” value under setting [3] is 16.7 nM.

In the case of “GGUGCGUUUGUGAGGAUAUGCUGGUCCUUGGAUCAGCAGAAGGCACAUGAGGAUCACCCAUGUGGUGUCCCUCC”, the “apparent Kd” value was determined as 168 nM under setting [1] and 291 nM under setting [2].

With “UGGAACAUGGGAGGAUAUGGGAUGAUAACAUGAGGAUCACCCAUGUUAAAGAUGCCGAGAGGCAACUAGAAGGCCCAUGUUCCU”, the “apparent Kd” value reads like this: under setting [4], 368 nM; under setting [3], 60.5 nM.

“GCCAUCGCAUGAGGAUAUGGUCUGGUUUCCAGACCAGAAGGCAUGUCAUAAGACAUGAGGAUCACCCAUGUAGUUAAGAUGGCA”: the “apparent Kd” value amounted to 714 nM under setting [4] and 47.7 nM under setting [3].

Consider “CGCAAGUCAGGAUAUUCGACUGGUAAAUCUGUGGAUCAGUAGGAGAAGGGACAUGAGGAUCACCCAUGUUUGUU”, for which the “apparent Kd” value is, setting by setting: under setting [1], 28.6 nM; under setting [2], 31.9 nM.

For “ACAUGAGGAUCACCCAUGUAUUACAUGGUUAUGUUUAUUAACAGAAGGCGAAAUUACCACUGUUUCGAGGAUAUGUAUUCUAUA”, the “apparent Kd” value is 65.5 nM under setting [1] and 63 nM under setting [2].

With “GCGUCAGAAUUAAUUGUGACAGACAGAAGGCAAUAGUAUGUGUCCGACAUGAGGAUCACCCAUGUUGAGGAUAUGUCUUGACGC”, the “apparent Kd” value runs as follows: under setting [1], 4.76 nM; under setting [2], 5.87 nM.

For the sequence “AACGAUCUAGGAUAUACAUGAGGAUCACCCAUGUAAGAGCUCAAACCGAGCUCCCUCUGUAGAAGGAGGUCAAA”, the “apparent Kd” value under setting [1] came out at 54.5 nM and the “apparent Kd” value under setting [2] amounted to 45.9 nM.

With “CAGGUAGACUGAGGAUAUACAAUAAACAGCUAGUCUAUCUAGCUGCCGACAUGAGGAUCACCCAUGUAGAAGGCAGUCUGCCUG”, the “apparent Kd” value is, setting by setting: under setting [1], 18.5 nM; under setting [2], 40 nM.

As for “CAAUUUAUGUCAGGAUAUACAAUACAAUGAUUAGUAGAAGGGAUUAAUACAUGAGGAUCACCCAUGUCAUGUGUCAUCGUGCCC”, the “apparent Kd” value reads like this: under setting [1], 24 nM; under setting [2], 20.7 nM.

For “AAUAUGUUGCAGAAGGUUAUUUUUAUAACGUGCCACUUGACAUGAGGAUCACCCAUGUAAUUGAUGAAGGAUAUGCAAUAUAUU”, the “apparent Kd” value by setting is: under setting [1], 6.46 nM; under setting [2], 6.34 nM.

Consider “UGUAUACAUGAGGAUCACCCAUGUAAGGAUAUGCUUUAUUAUUAUUAUUAUUAUUGUUGCAGAAGGUACAUUGU”, for which the “apparent Kd” value came out at 28.9 nM under setting [1] and 32.1 nM under setting [2].

Consider “CCACGUCACAUCUACAUGAGGAUCACCCAUGUCAAAAGACAUGAGGAUAUGCUACCUAAUUGGUAGCAGAAGGCAUGGACGUGG”, for which the “apparent Kd” value came out at 982 nM under setting [4] and 64.4 nM under setting [3].

Consider “CUUGUACAUGAGGAUCACCCAUGUUAGGAUAUCUCGCCGUCGGCUUGCCGACGGUAUUAGAGAAGGGACUUGGG”, for which the “apparent Kd” value stood at 56 nM under setting [1] and 33 nM under setting [2].

“UUUUAUGUCAAAGGAUAUAUAAAUAAAUUUAUAACAUGAGGAUCACCCAUGUACUUUAGUAUGAGGUAGAAGGUUGAUAAGAGA”: the “apparent Kd” value by setting is: under setting [4], 35.4 nM; under setting [3], 23.3 nM.

Consider “GACUUGCGCACAGGAUAUCCACGGAGCGGACGUGGAGAAGGGUGACAUGAGGAUCACCCAUGUACGUAAGUCUGGAUCACUUCC”, for which the “apparent Kd” value under setting [4] turned out to be 49.9 nM and the “apparent Kd” value under setting [3] was 37.9 nM.

On to “AAGUAUAGAGGAUAUAGUGAGUACUACAUGAGGAUCACCCAUGUUCUUCAAAGCGUAUUUCUAGAAGGCUAAUGAA”, for which the “apparent Kd” value turned out to be 50 nM under setting [1] and 114 nM under setting [2].

As for “UUGGACGUCGUAGGAUAUGUAGGAUAUUCCUACAUGAGGAUCACCCAUGUUGACAUGGAAGAAGGACAUAAGGACGAUGUCCAU”, the “apparent Kd” value runs as follows: under setting [4], 27.4 nM; under setting [3], 4.15 nM.

Take “GGAUGACAAAGUCAUCCUUAACGAACAUGAGGAUCACCCAUGUAGGAUAUGCUACUGAAACAGUAGCAGAAGGACAUGUGUCUU”: the “apparent Kd” value amounted to 29.7 nM under setting [1] and 130 nM under setting [2].

With “AACAAGUUAGGAUAUGCUGCUCGUCACAAAAGUGAUGAGUAGCAGAAGGAACAUGAGGAUCACCCAUGUAAAGA”, the “apparent Kd” value is, setting by setting: under setting [1], 29.3 nM; under setting [2], 23.7 nM.

Take “GUAAAUCAUGUAGGAUAUGCAUGGCGAAGCUACGCAGAAGGACAUGAGGAUCACCCAUGUCUGUCCGUCUGGAUACAGACGGAC”: the “apparent Kd” value under setting [1] was 24.6 nM and the “apparent Kd” value under setting [2] came to 195 nM.

In the case of “GAUCGCCGUGUCAGGAUAUCUUGUGUACCCACGUUAGAGAAGGGACAUGAGGAUCACCCAUGUACCCUGGCUUU”, the “apparent Kd” value under setting [1] was found to be 20.6 nM and the “apparent Kd” value under setting [2] came out at 20.5 nM.

For the sequence “AGUGCUAUGUAGAAGGCAGAUCUGAUUCAGAUCUGAGGAUAUACAUGAGGAUCACCCAUGUUAUGCACCAGCACGAGAGUGCAA”, the “apparent Kd” value under setting [1] is 8.2 nM and the “apparent Kd” value under setting [2] worked out at 17.5 nM.

Take “GCAGACGUGGUGAGGAUAUGCUCUACCUCGGUAGAGCAGAAGGCACAUGAGGAUCACCCAUGUGACUCCUCAUC”: the “apparent Kd” value by setting is: under setting [1], 18.6 nM; under setting [2], 19.2 nM.

For “UUCAUCAAUGAAGGAUAUCUAUGUCCAACAUGAGGAUCACCCAUGUUGAGGAUCACCUAUGUAUAGGAGAAGGUUAAUAUAACU”, the “apparent Kd” value runs as follows: under setting [4], 7.32 nM; under setting [3], 6.28 nM.

On to “UCAAUCAUGUAAGGAUAUGCAGCCGAAACGGCUGCAGAAGGUACUAUAAUUACAUGAGGAUCACCCAUGUUAUAAAAUUUAUAU”, for which the “apparent Kd” value is 169 nM under setting [4] and 35.2 nM under setting [3].

In the case of “CUGUGACGGUGCGCAAGUGGACGUAGAAGGGUCACAUGAGGAUCACCCAUGUGGGCCUGCUAGUGACAGGAUAUACGUUCGUGC”, the “apparent Kd” value under setting [2] worked out at 65.2 nM.

“UCGAAGAAGCAAGGAUAUCAAUAUUAGCAAAAUAUGACAUGAGGAUCACCCAUGUAAAUAUGGAGUGAGAAGGUGCAAUAAUUU”: the “apparent Kd” value amounted to 274 nM under setting [4] and 149 nM under setting [3].

For the sequence “UAAUAUAUACAAGGAUAUCAAUUAUAUACACAUCCUACAUGAGGAUCACCCAUGUUUUAUUUUUUUGAGAAGGUGUAUUGUCGG”, the “apparent Kd” value by setting is: under setting [4], 20.4 nM; under setting [3], 29.1 nM.

With “AAAAAUGGAGGAUAUACAUGAGGAUCACCCAUGUGUGACUAUACUAUGCGCUCUUCAGGUAGAAGGCCAAAAAA”, the “apparent Kd” value was found to be 28.4 nM under setting [1] and 39.4 nM under setting [2].

Consider “CUUUUGUGAGGAUAUUGGUAGUAAAUGAAUAAAAUUAUUACCGAGAAGGCACAUGAGGAUCACCCAUGUUCCUC”, for which the “apparent Kd” value is 47.7 nM under setting [1] and 491 nM under setting [2].

On to “ACGUAUAGAGGAUAUAGUGAAUAUUACAUGAGGAUCACCCAUGUUCUUCAAAGCAUAUUCCUAGAAGGCUGAUGAA”, for which the “apparent Kd” value under setting [1] came out at 44.8 nM and the “apparent Kd” value under setting [2] was determined as 83.6 nM.

On to “UCGCGGGUGCAGAAGGGAUAGGCCUAUUUUCGUGGUGUCCAAACUUAACAUGAGGAUCACCCAUGUCAGGAUAUGCCCACGCGA”, for which the “apparent Kd” value under setting [1] was 29.5 nM and the “apparent Kd” value under setting [2] was 52.7 nM.

Consider “CCCGCUGGAGGAUAUGCACUACGUGUGUUUUCUUUUGAGGCACAUGAGGAUCACCCAUGUAGAAGGCCACGCGG”, for which the “apparent Kd” value runs as follows: under setting [1], 97.6 nM; under setting [2], 430 nM.

For the sequence “UAUGUGAGAGGAUAUACUGAACCCAACCUAGAUUCUCACGAACAUGAGGAUCACCCAUGUAGAAGGCUCCGUGU”, the “apparent Kd” value is, setting by setting: under setting [1], 124 nM; under setting [2], 394 nM.

For “UUUUAACAUGAGGAUCACCCAUGUGAGGAUAUCGUUAUUUAUAUUAAUAUUAAUAAAACGAGAAGGCACAUUUU”, the “apparent Kd” value is, setting by setting: under setting [1], 112 nM; under setting [2], 141 nM.

As to “UGAAAUCAUGUAGGAUAUGCAUGGCGAAGCUACGCAGAAGGACAUGAGGAUCACCCAUGUUCUAGCUACCGGAUACGGUGGCAA”, the “apparent Kd” value amounted to 23.1 nM under setting [1] and 116 nM under setting [2].

For the sequence “AAUUCGUUCUAGAAGGUGCAUUUUUUAAACAUGCAAGGAUAUAGACAUGAGGAUCACCCAUGUCUAUGAGACAUCGGCCUCCUG”, the “apparent Kd” value runs as follows: under setting [1], 6.3 nM; under setting [2], 13.3 nM.

The record behind these values is the EternaBench riboswitch data.
